Columns and labels:
SH-SY5Y [1] = test: Cellular uptake in human SH-SY5Y cells at 300 nM after 22 hrs by dual leucifearse reporter assay; assay type: ADME, cell-based; details: 0.3 µM
Summary of the method: (§1)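 Dual-luciferase plasmids (Renilla target, firefly internal control) transfected into SH-SY5Y; after 3 h, medium replaced with fresh medium containing ASO-peptide conjugates (150, 200, 300 nM) without Lipofectamine 2000. Luciferase activities measured 22 h after transfection; knockdown expressed as inhibition of Renilla expression. Phosphorothioate ASO targets Renilla mRNA 21-38 site.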

SH-SY5Y [2] = test: Antisense activity in human SH-SY5Y cells assessed as inhibition of luciferase gene expression at 60 nM after 22 hrs by luminometry in the presence of lipofectamine 2000; assay type: functional
Summary of the method: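 SH-SY5Y cells cotransfected via Lipofectamine 2000 with Renilla (target) and firefly (internal control) luciferase plasmids plus phosphorothioate ASO derivatives at 60 nM, targeting Renilla mRNA site 21-38; scrambled sequences as controls. Read-out: Renilla luciferase inhibition normalized to firefly.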

SH-SY5Y [3] = test: Antisense activity in human SH-SY5Y cells assessed as inhibition of luciferase gene expression at 300 nM after 22 hrs by luminometry; assay type: functional; design: scale not given: the % may be the effect or the level left; summary of the method: as §1

SMILES	Drug uptake (SH-SY5Y [1]) [%]	inhibition at 0.06 µM (SH-SY5Y [2]) [%]	Activity (SH-SY5Y [3]) [%]
Cc1cn([C@H]2C[C@H](OP(O)(=S)OC[C@H]3O[C@@H](n4cc(C)c(=O)[nH]c4=O)C[C@@H]3OP(O)(=S)OC[C@H]3O[C@@H](n4cnc5c(=O)[nH]c(N)nc54)[C@H](O)[C@@H]3OP(O)(=S)OC[C@H]3O[C@@H](n4cc(C)c(=O)[nH]c4=O)C[C@@H]3OP(O)(=S)OC[C@H]3O[C@@H](n4cc(C)c(=O)[nH]c4=O)C[C@@H]3OP(O)(=S)OC[C@H]3O[C@@H](n4cc(C)c(=O)[nH]c4=O)C[C@@H]3OP(O)(=S)OC[C@H]3O[C@@H](n4ccc(N)nc4=O)[C@H](O)[C@@H]3OP(O)(=S)OC[C@H]3O[C@@H](n4ccc(N)nc4=O)[C@H](O)[C@@H]3OP(O)(=S)OC[C@H]3O[C@@H](n4cc(C)c(=O)[nH]c4=O)C[C@@H]3OP(O)(=S)OC[C@H]3O[C@@H](n4cc(C)c(=O)[nH]c4=O)C[C@@H]3OP(O)(=S)OC[C@H]3O[C@@H](n4cc(C)c(=O)[nH]c4=O)C[C@@H]3OP(O)(=S)OC[C@H]3O[C@@H](n4cnc5c(=O)[nH]c(N)nc54)[C@H](O)[C@@H]3OP(O)(=S)OC[C@H]3O[C@@H](n4ccc(N)nc4=O)[C@H](O)[C@@H]3O)[C@@H](COP(O)(=S)O[C@H]3[C@@H](O)[C@H](n4ccc(N)nc4=O)O[C@@H]3COP(O)(=S)O[C@H]3C[C@H](n4cc(C)c(=O)[nH]c4=O)O[C@@H]3COP(O)(=S)O[C@H]3[C@@H](O)[C@H](n4cnc5c(=O)[nH]c(N)nc54)O[C@@H]3COP(O)(=S)O[C@H]3[C@@H](O)[C@H](n4cnc5c(=O)[nH]c(N)nc54)O[C@@H]3COP(O)(=S)O[C@H]3[C@@H](O)[C@H](n4cnc5c(N)ncnc54)O[C@@H]3COP(O)(=S)OCCCC(=O)N[C@H](CCCCNC(=N)N)C(=O)N[C@@H](CCCCNC(=N)N)C(=O)NCCCCCCO)O2)c(=O)[nH]c1=O (stereo partly specified)	18	64	–
Cc1cn([C@H]2C[C@H](OP(O)(=S)OC[C@H]3O[C@@H](n4cc(C)c(=O)[nH]c4=O)C[C@@H]3OP(O)(=S)OC[C@H]3O[C@@H](n4cnc5c(=O)[nH]c(N)nc54)[C@H](O)[C@@H]3OP(O)(=S)OC[C@H]3O[C@@H](n4cc(C)c(=O)[nH]c4=O)C[C@@H]3OP(O)(=S)OC[C@H]3O[C@@H](n4cc(C)c(=O)[nH]c4=O)C[C@@H]3OP(O)(=S)OC[C@H]3O[C@@H](n4cc(C)c(=O)[nH]c4=O)C[C@@H]3OP(O)(=S)OC[C@H]3O[C@@H](n4ccc(N)nc4=O)[C@H](O)[C@@H]3OP(O)(=S)OC[C@H]3O[C@@H](n4ccc(N)nc4=O)[C@H](O)[C@@H]3OP(O)(=S)OC[C@H]3O[C@@H](n4cc(C)c(=O)[nH]c4=O)C[C@@H]3OP(O)(=S)OC[C@H]3O[C@@H](n4cc(C)c(=O)[nH]c4=O)C[C@@H]3OP(O)(=S)OC[C@H]3O[C@@H](n4cc(C)c(=O)[nH]c4=O)C[C@@H]3OP(O)(=S)OC[C@H]3O[C@@H](n4cnc5c(=O)[nH]c(N)nc54)[C@H](O)[C@@H]3OP(O)(=S)OC[C@H]3O[C@@H](n4ccc(N)nc4=O)[C@H](O)[C@@H]3O)[C@@H](COP(O)(=S)O[C@H]3[C@@H](O)[C@H](n4ccc(N)nc4=O)O[C@@H]3COP(O)(=S)O[C@H]3C[C@H](n4cc(C)c(=O)[nH]c4=O)O[C@@H]3COP(O)(=S)O[C@H]3[C@@H](O)[C@H](n4cnc5c(=O)[nH]c(N)nc54)O[C@@H]3COP(O)(=S)O[C@H]3[C@@H](O)[C@H](n4cnc5c(=O)[nH]c(N)nc54)O[C@@H]3COP(O)(=S)O[C@H]3[C@@H](O)[C@H](n4cnc5c(N)ncnc54)O[C@@H]3COP(O)(=S)OCCCC(=O)N[C@H](CCCCN)C(=O)N[C@@H](CCCCN)C(=O)NCCCCCCO)O2)c(=O)[nH]c1=O (stereo partly specified)	11	61	–
Cc1cn([C@H]2C[C@H](OP(O)(=S)OC[C@H]3O[C@@H](n4cc(C)c(=O)[nH]c4=O)C[C@@H]3OP(O)(=S)OC[C@H]3O[C@@H](n4cnc5c(=O)[nH]c(N)nc54)[C@H](O)[C@@H]3OP(O)(=S)OC[C@H]3O[C@@H](n4cc(C)c(=O)[nH]c4=O)C[C@@H]3OP(O)(=S)OC[C@H]3O[C@@H](n4cc(C)c(=O)[nH]c4=O)C[C@@H]3OP(O)(=S)OC[C@H]3O[C@@H](n4cc(C)c(=O)[nH]c4=O)C[C@@H]3OP(O)(=S)OC[C@H]3O[C@@H](n4ccc(N)nc4=O)[C@H](O)[C@@H]3OP(O)(=S)OC[C@H]3O[C@@H](n4ccc(N)nc4=O)[C@H](O)[C@@H]3OP(O)(=S)OC[C@H]3O[C@@H](n4cc(C)c(=O)[nH]c4=O)C[C@@H]3OP(O)(=S)OC[C@H]3O[C@@H](n4cc(C)c(=O)[nH]c4=O)C[C@@H]3OP(O)(=S)OC[C@H]3O[C@@H](n4cc(C)c(=O)[nH]c4=O)C[C@@H]3OP(O)(=S)OC[C@H]3O[C@@H](n4cnc5c(=O)[nH]c(N)nc54)[C@H](O)[C@@H]3OP(O)(=S)OC[C@H]3O[C@@H](n4ccc(N)nc4=O)[C@H](O)[C@@H]3O)[C@@H](COP(O)(=S)O[C@H]3[C@@H](O)[C@H](n4ccc(N)nc4=O)O[C@@H]3COP(O)(=S)O[C@H]3C[C@H](n4cc(C)c(=O)[nH]c4=O)O[C@@H]3COP(O)(=S)O[C@H]3[C@@H](O)[C@H](n4cnc5c(=O)[nH]c(N)nc54)O[C@@H]3COP(O)(=S)O[C@H]3[C@@H](O)[C@H](n4cnc5c(=O)[nH]c(N)nc54)O[C@@H]3COP(O)(=S)O[C@H]3[C@@H](O)[C@H](n4cnc5c(N)ncnc54)O[C@@H]3COP(O)(=S)OCCCC(=O)N[C@H](CCCCNC(=N)N)C(=O)N[C@@H](CCCCNC(=N)N)C(=O)N[C@H](CCCCNC(=N)N)C(=O)N[C@@H](CCCCNC(=N)N)C(=O)NCCCCCCO)O2)c(=O)[nH]c1=O (stereo partly specified)	21	57	–
Cc1cn([C@H]2C[C@H](OP(O)(=S)OC[C@H]3O[C@@H](n4cc(C)c(=O)[nH]c4=O)C[C@@H]3OP(O)(=S)OC[C@H]3O[C@@H](n4cnc5c(=O)[nH]c(N)nc54)[C@H](O)[C@@H]3OP(O)(=S)OC[C@H]3O[C@@H](n4cc(C)c(=O)[nH]c4=O)C[C@@H]3OP(O)(=S)OC[C@H]3O[C@@H](n4cc(C)c(=O)[nH]c4=O)C[C@@H]3OP(O)(=S)OC[C@H]3O[C@@H](n4cc(C)c(=O)[nH]c4=O)C[C@@H]3OP(O)(=S)OC[C@H]3O[C@@H](n4ccc(N)nc4=O)[C@H](O)[C@@H]3OP(O)(=S)OC[C@H]3O[C@@H](n4ccc(N)nc4=O)[C@H](O)[C@@H]3OP(O)(=S)OC[C@H]3O[C@@H](n4cc(C)c(=O)[nH]c4=O)C[C@@H]3OP(O)(=S)OC[C@H]3O[C@@H](n4cc(C)c(=O)[nH]c4=O)C[C@@H]3OP(O)(=S)OC[C@H]3O[C@@H](n4cc(C)c(=O)[nH]c4=O)C[C@@H]3OP(O)(=S)OC[C@H]3O[C@@H](n4cnc5c(=O)[nH]c(N)nc54)[C@H](O)[C@@H]3OP(O)(=S)OC[C@H]3O[C@@H](n4ccc(N)nc4=O)[C@H](O)[C@@H]3O)[C@@H](COP(O)(=S)O[C@H]3[C@@H](O)[C@H](n4ccc(N)nc4=O)O[C@@H]3COP(O)(=S)O[C@H]3C[C@H](n4cc(C)c(=O)[nH]c4=O)O[C@@H]3COP(O)(=S)O[C@H]3[C@@H](O)[C@H](n4cnc5c(=O)[nH]c(N)nc54)O[C@@H]3COP(O)(=S)O[C@H]3[C@@H](O)[C@H](n4cnc5c(=O)[nH]c(N)nc54)O[C@@H]3COP(O)(=S)O[C@H]3[C@@H](O)[C@H](n4cnc5c(N)ncnc54)O[C@@H]3COP(O)(=S)OCCCC(=O)N[C@H](CCCCNC(=N)N)C(=O)N[C@@H](CCCCNC(N)N)C(=O)N[C@H](CCCCNC(=N)N)C(=O)N[C@@H](CCCCNC(=N)N)C(=O)N[C@H](CCCCNC(=N)N)C(=O)N[C@@H](CCCCNC(=N)N)C(=O)N[C@H](CCCCNC(=N)N)C(=O)N[C@@H](CCCCNC(=N)N)C(=O)NCCCCCCO)O2)c(=O)[nH]c1=O (stereo partly specified)	28	66	28
Cc1cn([C@H]2C[C@H](OP(O)(=S)OC[C@H]3O[C@@H](n4cc(C)c(=O)[nH]c4=O)C[C@@H]3OP(O)(=S)OC[C@H]3O[C@@H](n4cnc5c(=O)[nH]c(N)nc54)[C@H](O)[C@@H]3OP(O)(=S)OC[C@H]3O[C@@H](n4cc(C)c(=O)[nH]c4=O)C[C@@H]3OP(O)(=S)OC[C@H]3O[C@@H](n4cc(C)c(=O)[nH]c4=O)C[C@@H]3OP(O)(=S)OC[C@H]3O[C@@H](n4cc(C)c(=O)[nH]c4=O)C[C@@H]3OP(O)(=S)OC[C@H]3O[C@@H](n4ccc(N)nc4=O)[C@H](O)[C@@H]3OP(O)(=S)OC[C@H]3O[C@@H](n4ccc(N)nc4=O)[C@H](O)[C@@H]3OP(O)(=S)OC[C@H]3O[C@@H](n4cc(C)c(=O)[nH]c4=O)C[C@@H]3OP(O)(=S)OC[C@H]3O[C@@H](n4cc(C)c(=O)[nH]c4=O)C[C@@H]3OP(O)(=S)OC[C@H]3O[C@@H](n4cc(C)c(=O)[nH]c4=O)C[C@@H]3OP(O)(=S)OC[C@H]3O[C@@H](n4cnc5c(=O)[nH]c(N)nc54)[C@H](O)[C@@H]3OP(O)(=S)OC[C@H]3O[C@@H](n4ccc(N)nc4=O)[C@H](O)[C@@H]3O)[C@@H](COP(O)(=S)O[C@H]3[C@@H](O)[C@H](n4ccc(N)nc4=O)O[C@@H]3COP(O)(=S)O[C@H]3C[C@H](n4cc(C)c(=O)[nH]c4=O)O[C@@H]3COP(O)(=S)O[C@H]3[C@@H](O)[C@H](n4cnc5c(=O)[nH]c(N)nc54)O[C@@H]3COP(O)(=S)O[C@H]3[C@@H](O)[C@H](n4cnc5c(=O)[nH]c(N)nc54)O[C@@H]3COP(O)(=S)O[C@H]3[C@@H](O)[C@H](n4cnc5c(N)ncnc54)O[C@@H]3COP(O)(=S)OCCCC(=O)N[C@H](CCCCN)C(=O)N[C@@H](CCCCN)C(=O)N[C@H](CCCCN)C(=O)N[C@@H](CCCCN)C(=O)NCCCCCCO)O2)c(=O)[nH]c1=O (stereo partly specified)	15	57	–

— ChEMBL document CHEMBL1156310, “Stepwise synthesis of oligonucleotide-peptide conjugates containing guanidinium and lipophilic groups in their 3'-termini” (Bioorg Med Chem Lett, 2010)
